42 molecules from ChEMBL document CHEMBL3627670, “Structure-activity relationship studies of QS11, a small molecule Wnt synergistic agonist” (Bioorg Med Chem Lett, 2015) can be followed below.

Usually EC50 stands for the concentration giving half of the maximal effect.

A short description of assay [1]: Synergistic agonist activity at Wnt/beta-catenin (unknown origin) expressed in Wnt-3A conditioned media stimulated with HEK293 cells incubated for 24 hrs by firefly luciferase based TOPflash reporter assay. The assay is classed as cell-based. Particulars: Homo sapiens, HEK293, 24 h. In a few lines: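 HEK293 cells stably transfected with TOPFlash reporter, stimulated with Wnt3A conditioned media plus compound for 24 h. Luciferase activity then read by Bright-Glo luminescence. EC50 (µM) derived, given as mean ± standard deviation.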

Assay [2] deals with ADP-ribosylation factor GTPase-activating protein 1 (Rattus norvegicus) (UniProt Q62848). Briefly: Inhibition of poly-histidine tagged full-length rat ARFGAP1 expressed in Sf9 cells assessed as remaining enzyme activity at 20 uM using purified WT ARF1 pre-loaded with [gamm-32P]-labeled GTP incubated for 5 mins before ARF1-GTP addition followed by 25 mins incubation by scintillation counting method.

The target is the same in assay [3]. Briefly: Inhibition of poly-histidine tagged full-length rat ARFGAP1 expressed in Sf9 cells assessed as remaining enzyme activity at 10 uM using purified WT ARF1 pre-loaded with [gamm-32P]-labeled GTP incubated for 5 mins before ARF1-GTP addition followed by 25 mins incubation by scintillation counting method.
Assay [4] relates to HEK293. Briefly: Potency index, ratio of EC50 for QS11 to EC50 for test compound for synergistic agonist activity at Wnt/beta-catenin (unknown origin) expressed in Wnt-3A conditioned media stimulated with HEK293 cells incubated for 24 hrs by firefly luciferase based TOPflash reporter assay. Particulars: Homo sapiens. The assay is classed as cell-based. In general terms: In a reporter assay the amount or activity of a reporter protein is the signal.

Sequence of ADP-ribosylation factor GTPase-activating protein 1 (Rattus norvegicus) (Q62848 whole entry): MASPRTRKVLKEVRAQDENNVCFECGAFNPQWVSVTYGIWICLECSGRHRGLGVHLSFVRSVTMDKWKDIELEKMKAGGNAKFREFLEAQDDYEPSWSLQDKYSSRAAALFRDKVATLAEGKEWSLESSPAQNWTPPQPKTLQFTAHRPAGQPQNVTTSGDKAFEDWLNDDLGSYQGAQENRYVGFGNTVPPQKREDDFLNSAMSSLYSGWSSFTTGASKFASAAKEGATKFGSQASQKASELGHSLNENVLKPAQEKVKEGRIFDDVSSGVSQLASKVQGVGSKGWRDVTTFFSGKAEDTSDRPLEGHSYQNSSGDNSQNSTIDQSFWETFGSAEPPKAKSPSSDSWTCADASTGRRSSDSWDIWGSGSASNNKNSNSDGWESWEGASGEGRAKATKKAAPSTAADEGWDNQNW

As to `OC[C@H](Cc1ccccc1)Nc1nc(Oc2ccc3c(c2)CCC3)nc2c1ncn2Cc1ccc(-c2ccccc2F)cc1`, the EC50 in assay [1] was greater than 100 µM. Further, the Activity was found to be 47% in assay [2] and 81% in assay [3].
Take `OC[C@H](Cc1ccccc1)Nc1nc(Oc2ccc3c(c2)OCO3)nc2c1ncn2Cc1ccc(-c2ccccc2)cc1`: the EC50 in assay [1] worked out at 8.5 µM. Further, the Activity was 39% in assay [2] and 49% in assay [3].
`c1ccc(-c2ccc(Cn3cnc4c(NCc5cccc6ccccc56)nc(Oc5ccc6ccccc6c5)nc43)cc2)cc1`: the EC50 in assay [1] is greater than 100 µM. Moreover, the results for the Activity in assay [2] and in assay [3] were 31% and 53%, respectively.
As to `c1ccc(CCNc2nc(Oc3cccc4ccccc34)nc3c2ncn3Cc2ccc(-c3ccccc3)cc2)cc1`, the half-maximal effective concentration (EC50) in assay [1] was greater than 100 µM. Moreover, the Activity in assay [2] came out at 20%; in assay [3], 32%.
`CC(c1ccc(-c2ccccc2)cc1)n1cnc2c(N[C@H](CO)Cc3ccccc3)nc(Oc3ccc4c(c3)CCC4)nc21` (some centres not stated): in assay [1], the half-maximal effective concentration (EC50) was determined as 2.6 µM. Also, the Activity in assay [2] is 36%; in assay [3], 50%.
Take `OC[C@H](Cc1ccccc1)Nc1nc(Oc2cccc3ccccc23)nc2c1ncn2Cc1ccc(-c2ccccc2)cc1`: the EC50 in assay [1] turned out to be 6.6 µM. In addition, the results for the Activity in assay [2] and in assay [3] were 24% and 35%, respectively.
On to `COc1cccc(Oc2nc(NCc3cccc4ccccc34)c3ncn(Cc4ccc(-c5ccccc5)cc4)c3n2)c1`, for which the 50% effective concentration (EC50) in assay [1] was greater than 100 µM. Further, the Activity in assay [2] was determined as 29%; in assay [3], 37%.
Consider `Cc1ccccc1-c1ccc(Cn2cnc3c(N[C@H](CO)Cc4ccccc4)nc(Oc4ccc5c(c4)CCC5)nc32)cc1`, for which the concentration for a half-maximal effect (EC50) in assay [1] is greater than 100 µM. Further, the Activity amounted to 41% in assay [2] and 56% in assay [3].
Taken in the same sequence, the figures for `c1ccc(CCNc2nc(Oc3ccc4c(c3)CCC4)nc3c2ncn3Cc2ccc(-c3ccccc3)cc2)cc1` were greater than 100 µM, 50% and 60%.
As to `COc1nc(N[C@H](CO)Cc2ccccc2)c2ncn(Cc3ccc(-c4ccccc4)cc3)c2n1`, the half-maximal effective concentration (EC50) in assay [1] stood at 2.6 µM. Also, the figures for the Activity in assay [2] and in assay [3] were 39% and 70%, respectively.
For `c1ccc(-c2ccc(Cn3cnc4c(NCc5cccc6ccccc56)nc(Oc5ccc6c(c5)CCC6)nc43)cc2)cc1`, in assay [1], the half-maximal effective concentration (EC50) was greater than 100 µM. For the same molecule, the Activity was 63% in assay [2] and 74% in assay [3].
Taken in the same sequence, the figures for `CC[C@@H](CO)Nc1nc(Oc2ccc3ccccc3c2)nc2c1ncn2Cc1ccc(-c2ccccc2)cc1` were 4 µM, 24% and 41%.
Regarding `FC(F)(F)c1cccc(Oc2nc(NCc3cccc4ccccc34)c3ncn(Cc4ccc(-c5ccccc5)cc4)c3n2)c1`, the EC50 in assay [1] stood at 18 µM. For the same molecule, the values for the Activity in assay [2] and in assay [3] were 12% and 16%, respectively.
For `OC[C@H](Cc1ccccc1)Nc1nc(Oc2ccc3c(c2)CCC3)nc2c1ncn2Cc1ccc(Oc2ccccc2)cc1` the same measures were greater than 100 µM, 40% and 42%.
Regarding `COc1ccc(-c2ccc(Cn3cnc4c(N[C@H](CO)Cc5ccccc5)nc(Oc5ccc6c(c5)CCC6)nc43)cc2)cc1`, in assay [1], the concentration giving a half-maximal response (EC50) was greater than 100 µM. Besides, the values for the Activity in assay [2] and in assay [3] were 34% and 42%, respectively.
As for `OC[C@H](Cc1ccccc1)Nc1nc(Oc2ccc3c(c2)CCC3)nc2c1ncn2Cc1cn(Cc2ccccc2)nn1`, in assay [1], the 50% effective concentration (EC50) was greater than 100 µM. Moreover, the Activity in assay [2] turned out to be 62%; in assay [3] it was 93%.
Taken in the same sequence, the figures for `CC[C@@H](CO)Nc1nc(Oc2cccc3ccccc23)nc2c1ncn2Cc1ccc(-c2ccccc2)cc1` were 1.3 µM, 15% and 22%.
For `FC(F)(F)c1cccc(Oc2nc(NCCc3ccccc3)c3ncn(Cc4ccc(-c5ccccc5)cc4)c3n2)c1` the same measures were greater than 100 µM, 33% and 41%.
For `OC[C@H](Cc1ccccc1)Nc1nc(Oc2ccc3c(c2)CCC3)nc2c1ncn2Cc1ccc(-c2ccccc2)cc1` the same measures were 1.5 µM, 10% and 33%.
On to `COc1ccc(Oc2nc(N[C@H](CO)Cc3ccccc3)c3ncn(Cc4ccc(-c5ccccc5)cc4)c3n2)cc1OC`, for which the EC50 in assay [1] stood at 3.6 µM. Further, the Activity in assay [2] was 22%; in assay [3] it was 55%.
Regarding `CC[C@@H](CO)Nc1nc(Oc2ccc3c(c2)OCO3)nc2c1ncn2Cc1ccc(-c2ccccc2)cc1`, the EC50 in assay [1] was greater than 100 µM. The results for the Activity in assay [2] and in assay [3] were 32% and 70%, respectively.
Taken in the same sequence, the figures for `c1ccc(-c2ccc(Cn3cnc4c(NCc5cccc6ccccc56)nc(Oc5cccc6ccccc56)nc43)cc2)cc1` were greater than 100 µM, 20% and 20%.
Turning to `COc1ccc(Cn2cc(Cn3cnc4c(N[C@H](CO)Cc5ccccc5)nc(Oc5ccc6c(c5)CCC6)nc43)nn2)cc1`, the concentration for a half-maximal effect (EC50) in assay [1] is greater than 100 µM. Also, the Activity in assay [2] amounted to 75%; in assay [3], 98%.
Taken in the same sequence, the figures for `COc1cccc(Oc2nc(N[C@H](CO)Cc3ccccc3)c3ncn(Cc4ccc(-c5ccccc5)cc4)c3n2)c1` were 3.3 µM, 29% and 54%.
As to `COC(=O)[C@H](Cc1ccccc1)Nc1nc(Oc2cccc3ccccc23)nc2c1ncn2Cc1ccc(-c2ccccc2)cc1`, the EC50 in assay [1] was found to be 3.4 µM. Moreover, the Activity in assay [2] was determined as 12%; in assay [3], 21%.
Taken in the same sequence, the figures for `OC[C@H](Cc1ccccc1)Nc1nc(Oc2cccc(C(F)(F)F)c2)nc2c1ncn2Cc1ccc(-c2ccccc2)cc1` were 2.9 µM, 78% and 81%.
Regarding `c1ccc(-c2ccc(Cn3cnc4c(NCc5cccc6ccccc56)nc(Oc5ccc6c(c5)OCO6)nc43)cc2)cc1`, the concentration giving a half-maximal response (EC50) in assay [1] was greater than 100 µM. In addition, the Activity in assay [2] was determined as 34%; in assay [3], 35%.
On to `c1ccc(CCNc2nc(Oc3ccc4ccccc4c3)nc3c2ncn3Cc2ccc(-c3ccccc3)cc2)cc1`, for which the 50% effective concentration (EC50) in assay [1] was greater than 100 µM. Further, the Activity was 86% in assay [2] and 90% in assay [3].
Turning to `OC[C@H](Cc1ccccc1)Nc1nc(Oc2ccc3c(c2)CCC3)nc2c1ncn2CCOCc1ccccc1`, the EC50 in assay [1] was greater than 100 µM. The Activity in assay [2] turned out to be 109%; in assay [3], 106%.
As for `COc1cccc(Oc2nc(NCCc3ccccc3)c3ncn(Cc4ccc(-c5ccccc5)cc4)c3n2)c1`, the concentration for a half-maximal effect (EC50) in assay [1] was greater than 100 µM. For the same molecule, the Activity is 40% in assay [2] and 46% in assay [3].
For `OC[C@H](Cc1ccccc1)Nc1nc(Oc2ccc3c(c2)CCC3)nc2c1ncn2Cc1ccccc1`, in assay [1], the EC50 was greater than 100 µM. In addition, the Activity in assay [2] was 113%; in assay [3], 117%.
On to `OC[C@H](Cc1ccccc1)Nc1nc(Oc2ccc3c(c2)CCC3)nc2c1ncn2-c1ccc(-c2ccccc2)cc1`, for which, in assay [1], the EC50 was greater than 100 µM. The Activity in assay [2] worked out at 32%; in assay [3], 50%.
In the case of `OC[C@H](Cc1ccccc1)Nc1nc(N2CCOCC2)nc2c1ncn2Cc1ccc(-c2ccccc2)cc1`, the EC50 in assay [1] amounted to 1.5 µM. The Activity is 71% in assay [2] and 98% in assay [3].
In the case of `OC[C@H](Cc1ccccc1)Nc1nc(Oc2ccc3ccccc3c2)nc2c1ncn2Cc1ccc(-c2ccccc2)cc1`, the EC50 in assay [1] stood at 4.4 µM. In addition, the Activity in assay [2] is 35%; in assay [3], 53%.
Taken in the same sequence, the figures for `COC(=O)[C@H](Cc1ccccc1)Nc1nc(Oc2ccc3c(c2)OCO3)nc2c1ncn2Cc1ccc(-c2ccccc2)cc1` were 1.1 µM, 18% and 31%.
Taken in the same sequence, the figures for `O=[N+]([O-])c1ccc(Cn2cc(Cn3cnc4c(N[C@H](CO)Cc5ccccc5)nc(Oc5ccc6c(c5)CCC6)nc43)nn2)cc1` were greater than 100 µM, 45% and 58%.
Taken in the same sequence, the figures for `COc1cc(OC)cc(Oc2nc(N[C@H](CO)Cc3ccccc3)c3ncn(Cc4ccc(-c5ccccc5)cc4)c3n2)c1` were 1.9 µM, 11% and 24%.
Consider `COC(=O)[C@H](Cc1ccccc1)Nc1nc(Oc2ccc3ccccc3c2)nc2c1ncn2Cc1ccc(-c2ccccc2)cc1`, for which, in assay [1], the concentration for a half-maximal effect (EC50) turned out to be 0.65 µM. The Ratio EC50 in assay [4] is 2. Moreover, the Activity in assay [2] was found to be 17%; in assay [3] it was 25%.
Regarding `OC[C@H](Cc1ccccc1)Nc1nc(Oc2ccc3c(c2)CCC3)nc2c1ncn2Cc1cn(-c2ccccc2)nn1`, in assay [1], the EC50 was greater than 100 µM. The Activity amounted to 57% in assay [2] and 105% in assay [3].
For `CC[C@@H](CO)Nc1nc(Oc2ccc3c(c2)CCC3)nc2c1ncn2Cc1ccc(-c2ccccc2)cc1` the same measures were 4.5 µM, 57% and 90%.
For `Cc1ccccc1Cn1cc(Cn2cnc3c(N[C@H](CO)Cc4ccccc4)nc(Oc4ccc5c(c4)CCC5)nc32)nn1` the same measures were greater than 100 µM, 27% and 50%.
As for `c1ccc(CCNc2nc(Oc3ccc4c(c3)OCO4)nc3c2ncn3Cc2ccc(-c3ccccc3)cc2)cc1`, in assay [1], the EC50 was greater than 100 µM. Further, the Activity in assay [2] is 27%; in assay [3] it was 31%.
